Test results from paper PMC10360043 (FASEB journal : official publication of the Federation of …, 2023).
Blank lines part the entries; values can stand above or below the molecule they belong to.

Columns and labels:
[1] = tested on: LTR1 receptor; conditions: cited from earlier work
[2] = molecular target: PDI (Homo sapiens, UniProt P07237); experiment: Insulin-based turbidimetric assay, PDI; type: biochemical; conditions: insulin turbidity assay, 6-point dose curve
How it was run: (§1)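 Recombinant enzymes were purchased. Test compound was tested as a 6-point dilution series with enzyme at 10 μg/mL final (ERp5 at 30 μg/mL), 125 μM bovine recombinant insulin, 2 mM EDTA and 100 mM potassium phosphate. The reaction was started with 0.3 mM DTT, and insulin aggregation turbidity was read every minute for 75 min.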

[3] = tested on: LTR2 receptor; conditions: cited from earlier work
[4] = molecular target: T1, ERp57 (Homo sapiens, UniProt P30101); experiment: Insulin-based turbidimetric assay, ERp57; type: biochemical; conditions: insulin turbidity assay, 6-point dose curve
T1 sequence (P30101 25-505): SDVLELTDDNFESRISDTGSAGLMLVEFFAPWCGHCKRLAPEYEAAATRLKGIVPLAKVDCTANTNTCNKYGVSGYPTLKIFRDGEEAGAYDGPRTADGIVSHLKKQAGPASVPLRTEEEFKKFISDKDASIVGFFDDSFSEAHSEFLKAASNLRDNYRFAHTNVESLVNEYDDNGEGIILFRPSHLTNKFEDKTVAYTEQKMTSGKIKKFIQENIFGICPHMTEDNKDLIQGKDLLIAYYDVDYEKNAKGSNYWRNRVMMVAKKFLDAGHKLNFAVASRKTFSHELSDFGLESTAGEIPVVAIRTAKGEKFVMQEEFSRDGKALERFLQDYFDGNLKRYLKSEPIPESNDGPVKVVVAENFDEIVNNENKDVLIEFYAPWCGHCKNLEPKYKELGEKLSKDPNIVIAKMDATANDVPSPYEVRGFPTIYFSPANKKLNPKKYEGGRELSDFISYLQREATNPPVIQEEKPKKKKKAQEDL
How it was run: as §1

[5] = molecular target: T2, ERp5 (Homo sapiens, UniProt Q15084); experiment: Insulin-based turbidimetric assay, ERp5; type: biochemical; conditions: insulin turbidity assay, 6-point dose curve
T2 sequence (Q15084 20-440): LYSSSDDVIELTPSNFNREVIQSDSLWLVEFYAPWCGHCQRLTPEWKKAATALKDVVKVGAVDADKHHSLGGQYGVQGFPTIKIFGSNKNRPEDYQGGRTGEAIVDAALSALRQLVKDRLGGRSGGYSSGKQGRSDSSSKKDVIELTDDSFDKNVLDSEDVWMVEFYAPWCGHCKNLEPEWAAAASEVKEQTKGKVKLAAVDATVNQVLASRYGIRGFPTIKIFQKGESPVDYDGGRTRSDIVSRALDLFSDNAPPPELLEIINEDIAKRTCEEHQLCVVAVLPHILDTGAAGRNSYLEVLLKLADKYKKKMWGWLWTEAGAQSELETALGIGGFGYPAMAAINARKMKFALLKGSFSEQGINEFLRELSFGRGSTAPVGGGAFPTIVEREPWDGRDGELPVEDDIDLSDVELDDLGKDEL
How it was run: as §1

[6] = molecular target: T3, ERp72 (Homo sapiens, UniProt P13667); experiment: Insulin-based turbidimetric assay, ERp72; type: biochemical; conditions: insulin turbidity assay, 6-point dose curve
T3 sequence (P13667 21-645): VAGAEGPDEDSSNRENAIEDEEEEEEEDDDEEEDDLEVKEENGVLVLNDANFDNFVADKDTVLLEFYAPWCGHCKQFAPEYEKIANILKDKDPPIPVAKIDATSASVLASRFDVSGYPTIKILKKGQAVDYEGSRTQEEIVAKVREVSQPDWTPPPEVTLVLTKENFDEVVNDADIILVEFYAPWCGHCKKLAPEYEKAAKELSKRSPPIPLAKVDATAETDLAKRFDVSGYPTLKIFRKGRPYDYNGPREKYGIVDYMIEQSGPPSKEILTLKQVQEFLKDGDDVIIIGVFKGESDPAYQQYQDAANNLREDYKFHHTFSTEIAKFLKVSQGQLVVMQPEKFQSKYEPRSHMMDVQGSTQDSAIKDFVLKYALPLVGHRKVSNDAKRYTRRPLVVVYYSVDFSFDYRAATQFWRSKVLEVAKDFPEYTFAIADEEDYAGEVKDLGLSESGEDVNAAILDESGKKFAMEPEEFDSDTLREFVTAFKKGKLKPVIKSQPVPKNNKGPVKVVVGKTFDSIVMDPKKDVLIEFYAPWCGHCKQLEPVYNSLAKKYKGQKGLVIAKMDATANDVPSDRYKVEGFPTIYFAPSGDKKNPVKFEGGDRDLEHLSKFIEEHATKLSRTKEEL
How it was run: as §1

[7] = tested on: HEK293 cell line; experiment: PrestoBlue cell viability, HEK293; type: cell-based; conditions: Homo sapiens, HEK293, read-out: cell viability IC50
How it was run: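 HEK293 cells were maintained in high-glucose DMEM with 4 mM glutamine and 10% FBS. Cells were plated at 5,000 per well and grown 24 h, then exposed to test compound or vehicle for 2–24 h. PrestoBlue was added for 10–20 min at 37°C, and fluorescence was read (ex 560/em 590 nm). Signal was expressed as percent of control.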

[8] = tested on: EGFR; experiment: EGFR phosphorylation after EGF stimulation; type: cell-based, human; conditions: for decrease of EGFR phosphorylation: then EGF, OVCAR8
How it was run: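 OVCAR8 cells, grown to confluence, were serum-starved, exposed to test compound for 1 or 4 h, then stimulated with EGF (100 ng/mL final). Whole-cell extracts were made in M-PER, protein was quantified by Bradford, and samples were run on SDS-PAGE and transferred to PVDF. Blots were blocked in 5% milk/TBS, probed with anti-pEGFR-Y1068 and an HRP secondary in 3% BSA/TBS-0.1% Tween 20. Student's t-test versus the EGF control.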

[9] = tested on: Gab1; experiment: Gab1 phosphorylation after EGF stimulation; type: cell-based, human
[10] = tested on: OVCAR8 tumors; experiment: OVCAR8 xenograft with cisplatin and gemcitabine; type: in vivo, NOG mice
[11] = tested on: CA-125; experiment: Pilot clinical trial, CA-125 in relapsed ovarian cancer; type: in vivo, human
[12] = tested on: PDI, ERp5, ERp57, and ERp72 levels in OVCAR8 cells; experiment: Western blot of thiol isomerase levels in OVCAR8 cells; type: cell-based, human; conditions: 10 μM and 30 μM, 1 hour
[13] = tested on: OVCAR8 cells; experiment: PrestoBlue cell viability, OVCAR8; type: cell-based, human; conditions: for OVCAR8 cell viability, time course: concentrations and timepoints used in Figure 4A and B
[14] = tested on: plasma thiol isomerase; experiment: Plasma thiol isomerase activity of patients; type: in vivo, human; conditions: day 28 versus day 0, 40 mg twice daily
[15] = double the FDA approved dose for asthma; cited from earlier work
[16] = tested on: tissue factor dependent Factor Xa generation; experiment: Factor Xa generation assay on OVCAR8 cells; type: cell-based, human; conditions: 1, 3, 10, and 30 µM, 30 minutes; significant at 10 and 30 µM
[17] = Pilot clinical trial, adverse events; type: in vivo, human; conditions: 40 mg twice daily, four women
[18] = tested on: OVCAR8 tumors; experiment: OVCAR8 xenograft in NOG mice; type: in vivo; conditions: 30 mg/kg i.p. daily
[19] = 40 mg, oral ingestion; cited from earlier work

Sequence of PDI (P07237 18-508): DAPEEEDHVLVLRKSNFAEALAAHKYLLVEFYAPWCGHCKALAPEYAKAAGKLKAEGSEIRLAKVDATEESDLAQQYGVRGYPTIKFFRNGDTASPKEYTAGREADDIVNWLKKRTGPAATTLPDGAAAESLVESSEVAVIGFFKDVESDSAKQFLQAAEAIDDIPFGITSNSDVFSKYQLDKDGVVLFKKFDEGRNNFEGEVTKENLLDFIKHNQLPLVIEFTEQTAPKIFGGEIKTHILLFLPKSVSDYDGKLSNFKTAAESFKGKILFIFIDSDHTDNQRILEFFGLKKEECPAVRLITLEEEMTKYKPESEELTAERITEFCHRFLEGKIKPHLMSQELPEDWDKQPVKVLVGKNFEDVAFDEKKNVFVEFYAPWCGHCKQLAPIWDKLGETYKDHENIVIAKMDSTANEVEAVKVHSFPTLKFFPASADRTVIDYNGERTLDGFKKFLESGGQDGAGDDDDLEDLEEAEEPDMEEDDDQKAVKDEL

Molecule: CC(C)(O)c1ccccc1CC[C@@H](SCC1(CC(=O)O)CC1)c1cccc(/C=C/c2ccc3ccc(Cl)cc3n2)c1 [montelukast]
- potency at inhibiting the LTR1 receptor, times more potent than zafirlukast [1]: 2–3 times
- inhibition of PDI [2]: inhibited all four thiol isomerases albeit with less potency
- effects on the LTR2 receptor [3]: minimal effects
- inhibition of ERp57 [4]: inhibited all four thiol isomerases albeit with less potency
- inhibition of ERp5 [5]: inhibited all four thiol isomerases albeit with less potency
- inhibition of ERp72 [6]: inhibited all four thiol isomerases albeit with less potency

- inhibition of PDI [2]: concentration-dependent manner
- IC50 ([13]; Homo sapiens, OVCAR-8, read-out: cell viability IC50): 12 µM
- reduction of plasma thiol isomerase activity [14]: three out of four patients
- inhibition of ERp57 [4]: concentration-dependent manner
- inhibition of ERp5 [5]: concentration-dependent manner
- inhibition of ERp72 [6]: concentration-dependent manner
Molecule: COc1cc(C(=O)NS(=O)(=O)c2ccccc2C)ccc1Cc1cn(C)c2ccc(NC(=O)OC3CCCC3)cc12 [zafirlukast]
- IC50 [7]: > 100 µM
- decrease of EGFR phosphorylation ([8]; 10 μM, 1 hour): 18%
- decrease of EGFR phosphorylation ([8]; 10 μM, four hours): 39%
- decrease of EGFR phosphorylation ([8]; 30 μM, 1 hour): 27%
- decrease of EGFR phosphorylation ([8]; 30 μM, four hours): 52%
- decrease of Gab1 phosphorylation ([9]; 10 μM, 1 hour, then EGF, OVCAR8): 37%
- Gab1 phosphorylation decreased to ([9]; all other time points and concentrations (10 μM 4 hours; 30 μM 1 and 4 hours)): ≤ 5%
- mean decrease of tumor volume relative to cisplatin-gemcitabine alone ([10]; 30 mg/kg zafirlukast daily added to 5 mg/kg cisplatin and 120 mg/kg gemcitabine weekly, after 4 weeks): 38%
- decrease in tumor volume compared to the vehicle control ([10]; zafirlukast plus cisplatin and gemcitabine, end of the study): 83%
- CA-125 response ([11]; 40 mg twice daily, four women): None of the women demonstrated a decrease in CA-125
- mean change in CA-125 ([11]; following 40 mg twice daily, 0.036 prior to treatment): 0.015 U/mL per day
- mean CA-125 doubling time ([11]; following 40 mg twice daily, 29.8 days prior to treatment): 85.69 days
- change in thiol isomerase expression [12]: No significant change
- OVCAR8 cell viability, time course [13]: minimally altered
- tolerability of the 40 mg dose [15]: well tolerated
- effects on the LTR2 receptor [3]: minimal effects
- Factor Xa generation [16]: dose dependent decrease
- grade 3 or higher adverse events [17]: no grade 3 or higher adverse events reported
- hemorrhage [17]: no cases of hemorrhage reported
- toxicity considered possibly related to zafirlukast [17]: headache (grade 1)
- lung metastasis score (scale 0–4) ([18]; 32 days, control group 2.5): 0.25
- mean decrease in tumor volume compared to controls ([18]; day 32): 42%
- peak plasma concentration [19]: ~ 3 μM

Molecule: PACMA-31
- inhibition of EGFR activation ([8]; OVCAR8, Figure 4B): inhibited EFGR activation in a concentration-dependent manner
- OVCAR8 cell viability, time course [13]: minimally altered
